Experimental data from ChEMBL document CHEMBL3120088, “Discovery of selective small molecule type III phosphatidylinositol 4-kinase alpha (PI4KIIIα) inhibitors as anti hepatitis C (HCV) agents” (J Med Chem, 2014).

How the values were obtained:
Mus musculus [1] = test: Toxicity in mouse assessed as pathological changes in spleen at 40 mg/kg/day; type: organism-based; details: in vivo
How it was run: (§1)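 Mouse repeat-dose toxicity study: 40 mg/kg/day given daily for 14 days. Endpoints were morbidity, mortality, test-article-related changes in stomach, thymus and spleen, and clinical pathology parameters.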

Mus musculus [2] = test: Toxicity in mouse assessed as pathological changes in thymus at 40 mg/kg/day; type: organism-based; details: in vivo; how it was run: as §1
Mus musculus [3] = test: Toxicity in mouse assessed as pathological changes in stomach at 40 mg/kg/day; type: organism-based; details: in vivo; how it was run: as §1
Mus musculus [4] = test: Toxicity in mouse assessed as mortality at 40 mg/kg/day; type: organism-based; details: in vivo; how it was run: as §1
Mus musculus [5] = test: Toxicity in mouse assessed as morbidity at 40 mg/kg/day; type: organism-based; details: in vivo; how it was run: as §1
[6] = Toxicity in mouse after 14 days; type: organism-based; details: in vivo; how it was run: as §1
Rattus norvegicus [7] = test: Dose normalized AUC in Sprague-Dawley rat at 5 mg/kg, po; type: ADME, organism-based; set-up: dose 5 mg/kg, route oral; details: in vivo
How it was run: (§2)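 Rats were given a single dose of compound formulated in DMSO/cyclodextrin, either intravenously at 1 mg/kg or orally at 5 mg/kg. Each parameter comes from the matching route arm. Dose-normalized AUC is expressed as h kg ng mL⁻¹ mg⁻¹.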

Rattus norvegicus [8] = test: Dose normalized AUC in Sprague-Dawley rat at 1 mg/kg, iv; type: ADME, organism-based; set-up: dose 1 mg/kg, route intravenous; details: in vivo; how it was run: as §2
Rattus norvegicus [9] = test: (§3) Volume of distribution at steady state in Sprague-Dawley rat at 1 mg/kg, iv; type: ADME, organism-based; set-up: dose 1 mg/kg, route intravenous; details: in vivo; how it was run: as §2
Rattus norvegicus [10] = test: Half life in Sprague-Dawley rat at 1 mg/kg, iv; type: ADME, organism-based; set-up: dose 1 mg/kg, route intravenous; details: in vivo; how it was run: as §2
Rattus norvegicus [11] = test: (§4) Oral bioavailability in Sprague-Dawley rat at 5 mg/kg; type: ADME, organism-based; details: in vivo; how it was run: as §2
Rattus norvegicus [12] = test: (§5) Tmax in Sprague-Dawley rat at 5 mg/kg, po; type: ADME, organism-based; set-up: dose 5 mg/kg, route oral; details: in vivo; how it was run: as §2
Rattus norvegicus [13] = test: (§6) Half life in Sprague-Dawley rat at 5 mg/kg, po; type: ADME, organism-based; set-up: dose 5 mg/kg, route oral; details: in vivo; how it was run: as §2
Rattus norvegicus [14] = test: Cmax in Sprague-Dawley rat at 5 mg/kg, po; type: ADME, organism-based; set-up: dose 5 mg/kg, route oral; details: in vivo; how it was run: as §2
Hepatitis C virus [15] = test: Antiviral activity against Hepatitis C virus genotype 2a expressed in human Huh-7 Lunet cells after 48 hrs by luciferase reporter gene assay; type: functional, organism-based, Hepacivirus hominis; details: huh-7
Hepatitis C virus [16] = test: Antiviral activity against Hepatitis C virus genotype 1b expressed in ET cells after 48 hrs by luciferase reporter gene assay; type: functional, organism-based, Hepacivirus hominis; details: et
Hepatitis C virus [17] = test: Antiviral activity against Hepatitis C virus genotype 1a expressed in ET cells after 48 hrs by luciferase reporter gene assay; type: functional, organism-based, Hepacivirus hominis, subtype 1a; details: et
[18] = Inhibition of PI3Kdelta (1 to 1044)/6xHis-tagged p85 (1 to 724) (unknown origin) using diC8-PIP2 as substrate preincubated for 30 mins followed by substrate addition measured after 45 to 60 mins; set-up: species or system Homo sapiens
[19] = Inhibition of PI3Kbeta (1 to 1070)/6xHis-tagged p85 (1 to 724) (unknown origin) using diC8-PIP2 as substrate preincubated for 30 mins followed by substrate addition measured after 45 to 60 mins; set-up: species or system Homo sapiens
[20] = Inhibition of PI3Kalpha (1 to 1068)/6xHis-tagged p85 (1 to 724) (unknown origin) using diC8-PIP2 as substrate preincubated for 30 mins followed by substrate addition measured after 45 to 60 mins; set-up: species or system Homo sapiens
[21] = Inhibition of 6xHis-tagged PI4K-beta (13 to 828) 316 to 330 deletion mutant (unknown origin) using D-myo-phosphatidylinositol as substrate preincubated for 30 mins followed by substrate addition measured after 180 mins by luminescence assay; set-up: species or system Homo sapiens
[22] = target: Phosphatidylinositol 4-kinase alpha (Homo sapiens, UniProt P42356); test: Inhibition of GST-tagged PI4K-alpha (1 to 2044) (unknown origin) using D-myo-phosphatidylinositol as substrate preincubated for 30 mins followed by substrate addition measured after 180 mins by luminescence assay
[23] = target: Phosphatidylinositol 4,5-bisphosphate 3-kinase catalytic subunit gamma isoform (Homo sapiens, UniProt P48736)
[24] = as §3; type: ADME, organism-based; set-up: dose 1 mg/kg, route intravenous; details: Sprague-Dawley, in vivo, read-out: Vdss; how it was run: as §2
[25] = Clearance in Sprague-Dawley rat at 1 mg/kg, iv; type: ADME, organism-based; set-up: dose 1 mg/kg, route intravenous; details: in vivo; how it was run: as §2
[26] = Thermodynamic stability of the compound in DMSO assessed as interconversion at 80 degC after 6 days; type: physicochemical; details: 144 h
[27] = Thermodynamic stability of the compound in DMSO assessed as decomposition at 80 degC after 6 days; type: physicochemical; details: 144 h
[28] = as §4; type: ADME, organism-based; details: Sprague-Dawley, in vivo; how it was run: as §2
[29] = as §5; type: ADME, organism-based; set-up: dose 5 mg/kg, route oral; details: Sprague-Dawley, in vivo; how it was run: as §2
[30] = as §6; type: ADME, organism-based; set-up: dose 5 mg/kg, route oral; details: Sprague-Dawley, in vivo; how it was run: as §2

Chain of Phosphatidylinositol 4-kinase alpha (P42356 whole entry, canonical isoform): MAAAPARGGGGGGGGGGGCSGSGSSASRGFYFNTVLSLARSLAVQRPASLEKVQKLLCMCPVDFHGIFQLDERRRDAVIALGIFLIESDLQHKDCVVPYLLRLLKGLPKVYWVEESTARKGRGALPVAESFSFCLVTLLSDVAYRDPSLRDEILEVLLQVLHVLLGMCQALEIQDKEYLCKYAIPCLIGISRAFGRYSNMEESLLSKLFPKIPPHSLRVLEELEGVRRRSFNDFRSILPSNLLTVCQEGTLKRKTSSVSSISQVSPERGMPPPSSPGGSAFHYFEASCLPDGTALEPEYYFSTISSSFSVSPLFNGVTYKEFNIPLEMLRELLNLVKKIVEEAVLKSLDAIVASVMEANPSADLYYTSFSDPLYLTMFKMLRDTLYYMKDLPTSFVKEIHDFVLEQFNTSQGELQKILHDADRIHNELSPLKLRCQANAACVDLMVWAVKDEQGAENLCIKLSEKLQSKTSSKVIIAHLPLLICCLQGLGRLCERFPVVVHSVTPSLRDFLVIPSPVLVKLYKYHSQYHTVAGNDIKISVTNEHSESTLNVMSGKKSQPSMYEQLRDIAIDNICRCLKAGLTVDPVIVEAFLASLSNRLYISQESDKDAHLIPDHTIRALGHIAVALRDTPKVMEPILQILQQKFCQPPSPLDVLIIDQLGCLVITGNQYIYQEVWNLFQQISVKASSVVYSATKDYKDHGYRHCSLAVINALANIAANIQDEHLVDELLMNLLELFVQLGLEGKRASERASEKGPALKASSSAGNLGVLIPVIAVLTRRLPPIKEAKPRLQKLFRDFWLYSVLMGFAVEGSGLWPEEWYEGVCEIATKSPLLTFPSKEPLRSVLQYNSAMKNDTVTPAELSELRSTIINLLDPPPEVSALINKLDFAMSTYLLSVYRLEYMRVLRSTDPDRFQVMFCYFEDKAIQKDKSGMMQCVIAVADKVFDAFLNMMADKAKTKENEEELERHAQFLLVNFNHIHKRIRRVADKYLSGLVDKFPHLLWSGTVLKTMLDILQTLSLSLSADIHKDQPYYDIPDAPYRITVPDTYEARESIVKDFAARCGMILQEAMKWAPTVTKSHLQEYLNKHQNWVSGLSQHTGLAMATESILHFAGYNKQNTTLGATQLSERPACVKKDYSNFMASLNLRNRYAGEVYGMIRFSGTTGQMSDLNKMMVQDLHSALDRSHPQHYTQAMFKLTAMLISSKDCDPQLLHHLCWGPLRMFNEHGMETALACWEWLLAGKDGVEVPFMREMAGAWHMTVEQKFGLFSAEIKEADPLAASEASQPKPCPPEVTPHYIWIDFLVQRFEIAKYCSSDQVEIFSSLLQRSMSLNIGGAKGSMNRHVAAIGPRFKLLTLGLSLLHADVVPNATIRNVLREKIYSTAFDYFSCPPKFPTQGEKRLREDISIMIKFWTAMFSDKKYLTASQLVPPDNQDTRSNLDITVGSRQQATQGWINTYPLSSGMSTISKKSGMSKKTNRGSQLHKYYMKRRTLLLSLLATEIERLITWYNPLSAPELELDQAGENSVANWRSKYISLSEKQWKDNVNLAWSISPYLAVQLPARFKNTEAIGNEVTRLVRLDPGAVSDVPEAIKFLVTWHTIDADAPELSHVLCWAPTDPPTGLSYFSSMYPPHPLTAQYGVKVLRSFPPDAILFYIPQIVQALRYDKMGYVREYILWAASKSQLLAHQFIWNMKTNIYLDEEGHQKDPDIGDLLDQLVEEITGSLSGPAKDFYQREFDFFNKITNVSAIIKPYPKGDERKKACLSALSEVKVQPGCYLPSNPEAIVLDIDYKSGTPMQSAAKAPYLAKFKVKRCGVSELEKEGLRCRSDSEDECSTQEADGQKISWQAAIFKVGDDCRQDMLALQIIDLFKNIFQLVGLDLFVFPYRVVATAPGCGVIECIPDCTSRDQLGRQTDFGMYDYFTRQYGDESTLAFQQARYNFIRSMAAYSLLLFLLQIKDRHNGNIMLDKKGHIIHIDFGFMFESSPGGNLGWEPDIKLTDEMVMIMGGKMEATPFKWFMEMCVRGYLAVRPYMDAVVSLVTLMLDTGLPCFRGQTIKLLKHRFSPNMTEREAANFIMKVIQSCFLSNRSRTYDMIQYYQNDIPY
Chain of Phosphatidylinositol 4,5-bisphosphate 3-kinase catalytic subunit gamma isoform (P48736 whole entry, canonical isoform): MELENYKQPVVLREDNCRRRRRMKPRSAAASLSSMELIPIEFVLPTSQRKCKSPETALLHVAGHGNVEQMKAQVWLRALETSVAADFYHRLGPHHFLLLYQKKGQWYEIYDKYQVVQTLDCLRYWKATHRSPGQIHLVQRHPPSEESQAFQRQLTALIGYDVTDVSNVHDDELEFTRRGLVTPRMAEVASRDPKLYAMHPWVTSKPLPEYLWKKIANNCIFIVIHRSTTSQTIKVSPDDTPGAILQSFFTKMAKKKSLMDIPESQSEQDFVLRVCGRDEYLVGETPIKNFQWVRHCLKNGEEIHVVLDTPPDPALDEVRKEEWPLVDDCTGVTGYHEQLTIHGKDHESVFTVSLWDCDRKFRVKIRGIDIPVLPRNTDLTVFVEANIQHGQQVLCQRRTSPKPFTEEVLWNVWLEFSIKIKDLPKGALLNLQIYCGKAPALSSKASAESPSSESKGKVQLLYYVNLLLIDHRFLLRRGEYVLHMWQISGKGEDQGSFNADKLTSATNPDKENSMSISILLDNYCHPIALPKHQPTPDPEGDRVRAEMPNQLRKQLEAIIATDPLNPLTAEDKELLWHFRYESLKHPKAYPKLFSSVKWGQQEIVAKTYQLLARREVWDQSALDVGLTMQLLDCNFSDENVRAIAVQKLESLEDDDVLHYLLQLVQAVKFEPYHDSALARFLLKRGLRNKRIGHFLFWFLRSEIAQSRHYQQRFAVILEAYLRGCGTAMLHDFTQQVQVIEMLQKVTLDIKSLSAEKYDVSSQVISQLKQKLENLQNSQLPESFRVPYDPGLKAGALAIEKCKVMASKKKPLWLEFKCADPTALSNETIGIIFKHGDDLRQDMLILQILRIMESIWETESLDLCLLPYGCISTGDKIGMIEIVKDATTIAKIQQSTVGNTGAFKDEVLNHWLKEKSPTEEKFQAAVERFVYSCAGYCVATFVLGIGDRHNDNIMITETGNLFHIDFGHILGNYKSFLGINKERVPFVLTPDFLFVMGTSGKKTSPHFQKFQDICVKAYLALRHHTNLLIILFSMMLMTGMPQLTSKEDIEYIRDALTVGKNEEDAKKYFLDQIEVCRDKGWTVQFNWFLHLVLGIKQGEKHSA

| SMILES | AUC/dose (Rattus norvegicus [7]) | AUC/dose (Rattus norvegicus [8]) | t1/2 (Rattus norvegicus [10]) | Cmax (Rattus norvegicus [14]) | pIC50 (Hepatitis C virus [15]) | pIC50 (Hepatitis C virus [16]) | pIC50 (Hepatitis C virus [17]) | pIC50 [18] | pIC50 [19] | pIC50 [20] | pIC50 [21] | IC50 [22] | IC50 [23] | further results |
| --- | --- | --- | --- | --- | --- | --- | --- | --- | --- | --- | --- | --- | --- | --- |
| COc1ncc(-c2ccc3nc(N)n(-c4ccccc4C(F)(F)F)c(=O)c3c2)cc1S(=O)(=O)Nc1ccc(F)cc1F (atropisomer aS) | 3626 kg·ng·h/mL/mg | 3695 kg·ng·h/mL/mg | 1.3 h | 1556 ng/mL | 7.9 | 8.6 | 7.9 | 5.6 | 5.1 | 5.6 | 6 | 5.01 nM | 2510 nM | Activity (Mus musculus [1]): Toxic; Activity (Mus musculus [2]): Toxic; Activity (Mus musculus [3]): Toxic; Activity (Mus musculus [4]): Toxic; Activity (Mus musculus [5]): Toxic; MTD at 336 h [6]: 50 mg/kg; Vdss (Rattus norvegicus [9]): 0.34 L/kg; F (Rattus norvegicus [11]): 98%; Tmax (Rattus norvegicus [12]): 4.25 h; t1/2 (Rattus norvegicus [13]): 4 h |
| COc1ncc(-c2ccc3nc(N)n(-c4ccccc4C(F)(F)F)c(=O)c3c2)cc1S(=O)(=O)Nc1ccc(F)cc1F (atropisomer aR) | 9985 kg·ng·h/mL/mg | 7113 kg·ng·h/mL/mg | 3.5 h | 4429 ng/mL | 7.1 | 7.8 | 6.9 | 5 | 4.8 | 5.5 | 5.3 | 126 nM | 3160 nM | Vd [24]: 0.55 L/kg; clearance [25]: 2.5 mL/min/kg; Stability [26]: Stable; Stability [27]: Stable; bioavailability [28]: > 100%; Tmax [29]: 3 h; half-life [30]: 2.7 h |
